Legend:
[1] = target: Serine/threonine-protein kinase PAK 1 (Homo sapiens) (UniProt Q13153); experiment: Binding affinity to wild-type human partial length PAK1 (S149 to H545 residues) expressed in bacterial expression system assessed as residual binding level at 1 uM by Kinomescan method relative to control
[2] = target: Mitogen-activated protein kinase kinase kinase 4 (Homo sapiens) (UniProt Q9Y6R4); experiment: Binding affinity to wild-type human partial length MAP3K4 (G1319 to E1608 residues) expressed in bacterial expression system assessed as residual binding level at 1 uM by Kinomescan method relative to control
[3] = tested on: Tyrosine-protein kinase ABL1 (Homo sapiens), P00519 [F317I]; experiment: Binding affinity to human non-phosphorylated ABL1 F317I mutant (S229 to K512 residues) expressed in mammalian expression system assessed as residual binding level at 1 uM by Kinomescan method relative to control
In short: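 Kinome-wide single-concentration binding screen (KINOMEscan) at 1 μM against a panel of 468 purified kinases and mutants. Read-out is relative binding of each kinase compared with control. Selectivity across the panel was summarised as an S(10) score.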

[4] = target: 5'-AMP-activated protein kinase catalytic subunit alpha-2 (Homo sapiens) (UniProt P54646); experiment: Binding affinity to wild-type human partial length AMPK alpha2 (M1 to E306 residues) expressed in bacterial expression system assessed as residual binding level at 1 uM by Kinomescan method relative to control
5'-AMP-activated protein kinase catalytic subunit alpha-2 (Homo sapiens), sequence (P54646 whole entry, looked up, the tested form may be a part): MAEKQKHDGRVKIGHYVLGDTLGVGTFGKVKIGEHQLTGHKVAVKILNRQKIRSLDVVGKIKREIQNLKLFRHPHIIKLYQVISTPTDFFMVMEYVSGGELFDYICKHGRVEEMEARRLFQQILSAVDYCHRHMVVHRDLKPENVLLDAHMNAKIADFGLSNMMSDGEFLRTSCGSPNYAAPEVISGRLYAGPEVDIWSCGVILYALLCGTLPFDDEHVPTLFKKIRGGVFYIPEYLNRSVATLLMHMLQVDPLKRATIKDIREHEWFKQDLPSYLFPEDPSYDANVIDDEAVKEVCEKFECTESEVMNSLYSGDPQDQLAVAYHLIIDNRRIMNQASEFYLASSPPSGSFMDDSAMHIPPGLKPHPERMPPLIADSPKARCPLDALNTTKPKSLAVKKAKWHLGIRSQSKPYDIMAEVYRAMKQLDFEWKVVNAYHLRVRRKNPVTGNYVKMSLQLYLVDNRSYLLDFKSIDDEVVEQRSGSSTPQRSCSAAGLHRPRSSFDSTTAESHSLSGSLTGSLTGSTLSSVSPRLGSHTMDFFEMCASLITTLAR
In short: (§1)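 Single-concentration KINOMEscan (DiscoverX) binding screen at 1 μM against a panel of 468 purified kinases and mutants. The read-out is binding relative to control.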

[5] = target: Serine/threonine-protein kinase MRCK beta (Homo sapiens) (UniProt Q9Y5S2); experiment: Binding affinity to wild-type human partial length MRCKB (L56 to S417 residues) expressed in bacterial expression system assessed as residual binding level at 1 uM by Kinomescan method relative to control
Serine/threonine-protein kinase MRCK beta (Homo sapiens), sequence (Q9Y5S2 whole entry, the tested form may be a part): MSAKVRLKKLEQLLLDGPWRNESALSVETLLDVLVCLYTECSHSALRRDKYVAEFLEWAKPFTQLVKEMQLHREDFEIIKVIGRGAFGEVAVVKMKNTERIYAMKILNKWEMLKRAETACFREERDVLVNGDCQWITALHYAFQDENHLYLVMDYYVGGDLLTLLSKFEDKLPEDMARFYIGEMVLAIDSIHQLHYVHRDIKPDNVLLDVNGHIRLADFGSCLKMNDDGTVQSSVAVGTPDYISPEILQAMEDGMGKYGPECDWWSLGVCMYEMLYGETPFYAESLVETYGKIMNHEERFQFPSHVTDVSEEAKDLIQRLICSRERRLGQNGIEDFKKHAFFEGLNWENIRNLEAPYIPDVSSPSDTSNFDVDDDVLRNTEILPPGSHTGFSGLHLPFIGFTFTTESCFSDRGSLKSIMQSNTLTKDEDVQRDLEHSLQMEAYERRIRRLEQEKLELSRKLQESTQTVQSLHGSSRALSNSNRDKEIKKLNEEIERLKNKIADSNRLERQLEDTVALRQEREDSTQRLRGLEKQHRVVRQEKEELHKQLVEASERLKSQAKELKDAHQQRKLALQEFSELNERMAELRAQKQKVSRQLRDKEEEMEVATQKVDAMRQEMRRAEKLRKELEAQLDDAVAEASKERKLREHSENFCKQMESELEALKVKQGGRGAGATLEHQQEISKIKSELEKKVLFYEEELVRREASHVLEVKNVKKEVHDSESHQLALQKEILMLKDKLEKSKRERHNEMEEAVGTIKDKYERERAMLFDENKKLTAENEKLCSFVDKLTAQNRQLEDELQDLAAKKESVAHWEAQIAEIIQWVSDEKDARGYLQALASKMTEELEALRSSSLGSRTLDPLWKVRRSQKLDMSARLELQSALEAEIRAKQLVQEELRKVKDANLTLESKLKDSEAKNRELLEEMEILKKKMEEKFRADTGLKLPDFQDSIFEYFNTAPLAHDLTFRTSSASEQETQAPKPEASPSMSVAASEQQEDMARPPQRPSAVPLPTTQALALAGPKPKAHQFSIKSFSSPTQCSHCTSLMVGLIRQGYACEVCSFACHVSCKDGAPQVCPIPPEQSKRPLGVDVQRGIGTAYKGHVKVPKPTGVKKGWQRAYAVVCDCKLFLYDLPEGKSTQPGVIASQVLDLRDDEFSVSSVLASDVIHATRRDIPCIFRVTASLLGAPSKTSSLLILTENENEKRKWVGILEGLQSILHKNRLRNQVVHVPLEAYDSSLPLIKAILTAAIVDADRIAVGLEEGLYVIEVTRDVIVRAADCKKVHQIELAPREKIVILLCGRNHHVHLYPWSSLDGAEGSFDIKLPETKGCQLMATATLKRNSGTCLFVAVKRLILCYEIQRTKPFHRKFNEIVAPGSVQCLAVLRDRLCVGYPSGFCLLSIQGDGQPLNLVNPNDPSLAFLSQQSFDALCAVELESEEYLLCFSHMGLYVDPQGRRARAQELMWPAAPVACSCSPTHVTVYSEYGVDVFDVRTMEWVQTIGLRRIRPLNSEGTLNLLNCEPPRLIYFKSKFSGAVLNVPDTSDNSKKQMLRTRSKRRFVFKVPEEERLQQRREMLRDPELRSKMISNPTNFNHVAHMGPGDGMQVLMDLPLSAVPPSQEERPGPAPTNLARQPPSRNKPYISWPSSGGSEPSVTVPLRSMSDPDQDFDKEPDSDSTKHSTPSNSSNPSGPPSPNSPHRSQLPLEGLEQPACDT

[6] = target: Homeodomain-interacting protein kinase 4 (Homo sapiens) (UniProt Q8NE63); experiment: Binding affinity to wild-type human partial length HIPK4 (M1 to V384 residues) expressed in bacterial expression system assessed as residual binding level at 1 uM by Kinomescan method relative to control
Homeodomain-interacting protein kinase 4 (Homo sapiens), sequence (Q8NE63 whole entry, the tested form may be a part): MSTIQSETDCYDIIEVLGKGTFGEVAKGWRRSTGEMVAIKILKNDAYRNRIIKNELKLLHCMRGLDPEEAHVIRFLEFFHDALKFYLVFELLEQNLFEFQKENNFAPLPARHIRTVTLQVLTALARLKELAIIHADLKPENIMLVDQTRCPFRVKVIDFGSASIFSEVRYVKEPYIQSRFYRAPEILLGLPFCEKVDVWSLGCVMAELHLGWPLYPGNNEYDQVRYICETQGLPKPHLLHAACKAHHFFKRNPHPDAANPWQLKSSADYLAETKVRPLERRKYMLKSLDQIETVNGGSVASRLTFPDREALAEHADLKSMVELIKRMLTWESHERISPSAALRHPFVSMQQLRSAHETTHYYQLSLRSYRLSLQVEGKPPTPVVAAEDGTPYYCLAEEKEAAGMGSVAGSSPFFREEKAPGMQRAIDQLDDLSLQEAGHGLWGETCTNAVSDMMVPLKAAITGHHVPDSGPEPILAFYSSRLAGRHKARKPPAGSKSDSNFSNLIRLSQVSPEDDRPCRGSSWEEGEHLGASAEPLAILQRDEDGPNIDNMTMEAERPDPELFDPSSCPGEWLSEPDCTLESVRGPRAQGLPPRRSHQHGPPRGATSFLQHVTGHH
In short: (§2)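 Kinome-wide competition binding screen against a panel of 468 purified kinases/mutants, with the test compound at a single concentration of 1 μM. Read-out is the relative binding activity of each kinase in the presence of compound.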

[7] = target: Serine/threonine-protein kinase 26 (Homo sapiens) (UniProt Q9P289); experiment: Binding affinity to wild-type human full length MST4 (M1 to P416 residues) expressed in mammalian expression system assessed as residual binding level at 1 uM by Kinomescan method relative to control; in short: as §1
[8] = target: Receptor-interacting serine/threonine-protein kinase 1 (Homo sapiens) (UniProt Q13546); experiment: Binding affinity to wild-type human partial length RIPK1 (M1 to K305 residues) expressed in bacterial expression system assessed as residual binding level at 1 uM by Kinomescan method relative to control
In short: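 KINOMEscan competition binding against a panel of 468 purified kinases/mutants, compound tested at 1 μM; readout is relative binding activity versus control.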

[9] = target: Serine/threonine-protein kinase 38-like (Homo sapiens) (UniProt Q9Y2H1); experiment: Binding affinity to wild-type human partial length NDR2 (N34 to E447 residues) expressed in bacterial expression system assessed as residual binding level at 1 uM by Kinomescan method relative to control; in short: as §2
[10] = target: Mitogen-activated protein kinase kinase kinase kinase 4 (Homo sapiens) (UniProt O95819); experiment: Binding affinity to wild-type human partial length MAP4K4 (M1 to R310 residues) expressed in bacterial expression system assessed as residual binding level at 1 uM by Kinomescan method relative to control; in short: as §2
[11] = target: Mitogen-activated protein kinase 1 (Homo sapiens) (UniProt P28482); experiment: Binding affinity to wild-type human full length ERK2 (M1 to S360 residues) expressed in bacterial expression system assessed as residual binding level at 1 uM by Kinomescan method relative to control
Mitogen-activated protein kinase 1 (Homo sapiens), sequence (P28482 whole entry, the tested form may be a part): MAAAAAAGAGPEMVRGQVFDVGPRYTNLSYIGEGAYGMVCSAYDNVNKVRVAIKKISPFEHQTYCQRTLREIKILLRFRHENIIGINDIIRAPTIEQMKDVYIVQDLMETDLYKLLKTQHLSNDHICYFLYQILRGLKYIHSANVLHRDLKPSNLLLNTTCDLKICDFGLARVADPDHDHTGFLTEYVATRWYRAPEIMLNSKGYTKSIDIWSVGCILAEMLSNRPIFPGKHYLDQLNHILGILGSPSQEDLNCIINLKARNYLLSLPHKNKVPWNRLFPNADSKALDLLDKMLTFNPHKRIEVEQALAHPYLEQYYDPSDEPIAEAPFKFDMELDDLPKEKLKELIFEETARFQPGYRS
In short: (§3)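 KINOMEscan competition binding against 468 purified kinases/mutants, test compound at 1 µM; residual binding relative to control.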

Rattus norvegicus = experiment: Apparent volume of distribution in Sprague-Dawley rat at 10 mg/kg, po; format: ADME, organism-based; settings: in vivo
[12] = target: Calcium/calmodulin-dependent protein kinase type 1D (Homo sapiens) (UniProt Q8IU85); experiment: Binding affinity to wild-type human partial length CAMK1D (M1 to K299 residues) expressed in bacterial expression system assessed as residual binding level at 1 uM by Kinomescan method relative to control; in short: as §2
[13] = target: Rhodopsin kinase GRK1 (Homo sapiens) (UniProt Q15835); experiment: Binding affinity to wild-type human full length GRK1 (M1 to S563 residues) expressed in mammalian expression system assessed as residual binding level at 1 uM by Kinomescan method relative to control
In short: (§4)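 Single-concentration (1 μM) competition-binding screen run by KINOMEscan against a panel of 468 purified kinases and mutants. The read-out is the relative binding activity of the test compound to each kinase.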

[14] = target: Fibroblast growth factor receptor 2 (Homo sapiens) (UniProt P21802); experiment: Binding affinity to wild-type human partial length FGFR2 (D457 to E769 residues) expressed in bacterial expression system assessed as residual binding level at 1 uM by Kinomescan method relative to control; in short: as §2
Fibroblast growth factor receptor 2 (Homo sapiens), sequence (P21802 22-821 limits assumed): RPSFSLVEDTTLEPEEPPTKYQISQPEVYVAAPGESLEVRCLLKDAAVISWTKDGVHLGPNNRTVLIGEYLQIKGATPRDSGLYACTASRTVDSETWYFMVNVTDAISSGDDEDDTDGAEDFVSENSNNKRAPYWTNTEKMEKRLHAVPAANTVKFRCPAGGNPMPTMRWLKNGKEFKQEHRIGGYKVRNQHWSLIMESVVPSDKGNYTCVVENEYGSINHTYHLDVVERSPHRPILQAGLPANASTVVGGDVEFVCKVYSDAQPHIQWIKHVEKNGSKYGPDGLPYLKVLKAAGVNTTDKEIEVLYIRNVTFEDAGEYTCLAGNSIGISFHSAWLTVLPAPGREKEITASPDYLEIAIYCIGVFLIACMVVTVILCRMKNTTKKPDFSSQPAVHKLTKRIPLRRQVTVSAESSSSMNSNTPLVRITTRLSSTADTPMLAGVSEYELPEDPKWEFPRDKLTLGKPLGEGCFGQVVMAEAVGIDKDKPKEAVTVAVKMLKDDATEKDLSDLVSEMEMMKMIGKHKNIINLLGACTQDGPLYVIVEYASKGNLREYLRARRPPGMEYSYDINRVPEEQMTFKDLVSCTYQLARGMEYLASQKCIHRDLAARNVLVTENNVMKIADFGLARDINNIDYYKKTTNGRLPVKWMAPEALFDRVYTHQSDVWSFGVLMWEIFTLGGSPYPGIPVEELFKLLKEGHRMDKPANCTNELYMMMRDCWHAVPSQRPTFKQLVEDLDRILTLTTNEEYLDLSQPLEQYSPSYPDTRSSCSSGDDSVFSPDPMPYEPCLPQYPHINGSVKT

[15] = target: Ephrin type-B receptor 2 (Homo sapiens) (UniProt P29323); experiment: Binding affinity to wild-type human partial length EPHB2 (I597 to L902 residues) expressed in bacterial expression system assessed as residual binding level at 1 uM by Kinomescan method relative to control
[16] = target: Tyrosine-protein kinase SYK (Homo sapiens) (UniProt P43405); experiment: Binding affinity to wild-type human partial length SYK (D354 to N635 residues) expressed in bacterial expression system assessed as residual binding level at 1 uM by Kinomescan method relative to control
[17] = target: Mitogen-activated protein kinase 10 (Homo sapiens) (UniProt P53779); experiment: Binding affinity to wild-type human partial length JNK3 (V28 to Q422 residues) expressed in mammalian expression system assessed as residual binding level at 1 uM by Kinomescan method relative to control; in short: as §2
[18] = target: Cyclin-dependent kinase 4/cyclin D1 (Homo sapiens) (UniProt P11802+P24385); experiment: Binding affinity to wild-type human full length CDK4/cyclinD1 (M1 to E303 residues) expressed in mammalian expression system assessed as residual binding level at 1 uM by Kinomescan method relative to control; in short: as §4
[19] = target: Casein kinase I isoform gamma-3 (Homo sapiens) (UniProt Q9Y6M4); experiment: Binding affinity to wild-type human full length CSNK1G3 (M1 to K447 residues) expressed in bacterial expression system assessed as residual binding level at 1 uM by Kinomescan method relative to control; in short: as §3
[20] = target: Serine/threonine-protein kinase TNNI3K (Homo sapiens) (UniProt Q59H18); experiment: Binding affinity to wild-type human full length TNNI3K (M1 to S835 residues) expressed in bacterial expression system assessed as residual binding level at 1 uM by Kinomescan method relative to control; in short: as §1
Serine/threonine-protein kinase TNNI3K (Homo sapiens), sequence (Q59H18 whole entry, the tested form may be a part): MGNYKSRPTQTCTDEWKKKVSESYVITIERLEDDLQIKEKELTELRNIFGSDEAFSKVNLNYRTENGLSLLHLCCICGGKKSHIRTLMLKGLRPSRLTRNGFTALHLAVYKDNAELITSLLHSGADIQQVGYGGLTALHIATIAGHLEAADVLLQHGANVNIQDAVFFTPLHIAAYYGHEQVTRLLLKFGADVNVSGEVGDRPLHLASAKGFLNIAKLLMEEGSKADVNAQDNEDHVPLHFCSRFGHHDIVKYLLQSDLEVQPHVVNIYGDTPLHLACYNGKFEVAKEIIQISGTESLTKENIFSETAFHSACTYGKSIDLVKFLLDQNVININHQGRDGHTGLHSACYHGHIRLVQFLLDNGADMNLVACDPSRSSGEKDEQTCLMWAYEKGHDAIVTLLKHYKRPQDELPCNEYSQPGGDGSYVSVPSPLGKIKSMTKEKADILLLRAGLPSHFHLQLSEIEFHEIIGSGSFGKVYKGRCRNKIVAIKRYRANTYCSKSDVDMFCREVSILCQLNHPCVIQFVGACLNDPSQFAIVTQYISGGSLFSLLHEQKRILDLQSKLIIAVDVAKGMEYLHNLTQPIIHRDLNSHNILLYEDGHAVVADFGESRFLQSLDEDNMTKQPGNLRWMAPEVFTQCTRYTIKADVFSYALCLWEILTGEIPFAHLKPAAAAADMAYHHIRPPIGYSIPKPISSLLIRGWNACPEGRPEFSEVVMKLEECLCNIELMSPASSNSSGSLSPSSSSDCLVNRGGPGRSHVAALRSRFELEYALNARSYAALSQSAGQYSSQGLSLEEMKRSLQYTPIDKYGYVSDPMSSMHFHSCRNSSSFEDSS

## Cc1ccc(NC(=O)c2ccc(CN(CCN(C)C)C(=O)c3cccnc3)cc2)cc1Nc1nccc(-c2cccnc2)n1
[1]
  Activity: 95%
[2]
  Activity: 90%
[3]
  Activity: 94%
[4]
  Activity: 100%
[5]
  Activity: 99%
[6]
  Activity: 74%
[7]
  Activity: 99%
[8]
  Activity: 89%
[9]
  Activity: 82%
[10]
  Activity: 87%
[11]
  Activity: 83%
Rattus norvegicus
  Vz: 256.181 L/kg
[12]
  Activity: 84%
[13]
  Activity: 96%
[14]
  Activity: 80%
[15]
  Activity: 100%
[16]
  Activity: 96%
[17]
  Activity: 48%
[18]
  Activity: 100%
[19]
  Activity: 92%
[20]
  Activity: 100%

Reference: ChEMBL document CHEMBL4229344 (Eur J Med Chem, 2018)
